Screens deposited in PubChem by Johns Hopkins Ion Channel Center.
RGS4 pot: RGS4 potentiators or activators, primary screen, cell-based, HEK293 M3R inducible RGS4, calcium flux. hit rate 0.92% among 310,000. carbachol calcium flux Fluo4; hits give low values. AID 463111, 2010. B-score at 10 µM;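 active means B-score of the integrated calcium signal more than 4 SD below the library mean, with starting fluorescence not abnormally high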;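 further: negative B-score means reduced calcium response which marks RGS4 activation or potentiation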
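Test system: HEK293 cells with stable M3R and inducible RGS4; also added: carbachol at ECmax as muscarinic agonist stimulus; schedule: dye loading 30 min 37 °C, buffer rest 30 min RT; technique: kinetic calcium fluorescence imaging with Fluo4-AM dye, 2 µM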
MrgX1 allo act: positive allosteric modulators of MrgX1, primary screen, HEK293 cells, Fluo-4 calcium flux. B-score at 10 µM. hit rate 0.63% among 310,000. FDSS; hits give high values. Mas-related G-protein coupled receptor member X1 (Homo sapiens), Q96LB2;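 active means plate-corrected calcium response at least 3 library SD above typical, normal starting fluorescence, not activating the receptor alone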;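 further: compound read alongside a low EC10 to EC30 dose of BAM8-22 agonist; peak minus trough fluorescence over baseline measured at the second addition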
Target sequence (Q96LB2 whole entry, looked up): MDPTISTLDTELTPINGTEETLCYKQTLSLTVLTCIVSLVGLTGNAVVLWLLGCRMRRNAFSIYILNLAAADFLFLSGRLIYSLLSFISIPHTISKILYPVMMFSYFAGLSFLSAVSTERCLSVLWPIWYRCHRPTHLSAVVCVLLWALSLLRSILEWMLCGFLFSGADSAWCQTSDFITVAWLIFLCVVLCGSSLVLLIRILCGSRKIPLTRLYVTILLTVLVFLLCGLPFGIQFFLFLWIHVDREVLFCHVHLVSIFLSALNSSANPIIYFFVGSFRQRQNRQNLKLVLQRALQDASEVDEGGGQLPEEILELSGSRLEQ
MrgX1 antag: antagonists of human MrgX1 receptor, primary screen, HEK293 cells, Fluo-4 calcium flux | AID 588676, 2011 | hit rate 1.3% among 310,000 | B-score at 10 µM | Mas-related G-protein coupled receptor member X1 (Homo sapiens), Q96LB2 | BAM8-22 antagonism; hits give low values;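 active means calcium-response B-score plate-corrected more than 3 library SD below zero, starting fluorescence within 5 deviations, no agonist response on first addition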;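 further: peak minus trough fluorescence over baseline after final BAM8-22 challenge near maximal dose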
MrgX1 ag: agonists of human MrgX1 receptor, primary screen, HEK293 cells, Fluo-4 calcium flux. hit rate 0.44% among 310,000. B-score at 10 µM. AID 588627, 2011. Fluo-4 calcium fluorescence, agonist mode; hits give high values;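 active means calcium response B-score plate-corrected fluorescence ratio at least 3 library SD, with starting fluorescence B-score inside 5 SD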
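Material – MrgX1-expressing HEK293 cells · Input – 15,000 cells seeded per well · Dosing – compound as first of three additions · Times – overnight seeding, then 1 h dark dye loading · Measured by – kinetic Fluo-4 NW fluorescence of intracellular calcium · Read-out – B-scored fluorescence response ratio · Benchmarks – positive and negative control wells on each plate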
RGS4 inh: RGS4 inhibitors, primary screen, cell-based, HEK293 M3R inducible RGS4, calcium flux. AID 463165, 2010. B-score at 10 µM. Fluo-4 calcium flux; hits give high values; triggered by carbachol at its EC20. hit rate 0.45% among 310,000;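 active means B-score, a plate-corrected calcium signal, over three deviations above library mean, with baseline fluorescence within five deviations of library mean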;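 further: RGS4 expression induced by doxycycline in cells with stable M3 receptor; B-score is computed from the integrated fluorescence ratio over baseline after carbachol; higher B-score means a larger calcium signal and so more RGS4 inhibition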
Target sequence (P49798 whole entry, looked up): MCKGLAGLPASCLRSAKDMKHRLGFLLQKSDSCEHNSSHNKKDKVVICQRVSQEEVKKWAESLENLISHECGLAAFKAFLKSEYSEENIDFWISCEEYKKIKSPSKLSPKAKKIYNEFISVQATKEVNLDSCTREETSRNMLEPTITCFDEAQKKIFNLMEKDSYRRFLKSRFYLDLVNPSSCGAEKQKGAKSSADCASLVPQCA
MrgX1 ant reconf: MrgX1 receptor antagonists, duplicate retest, confirmation, HEK293 cells, Fluo-4 calcium flux. shares compounds with MrgX1 antag. BAM8-22 calcium flux; hits give low values. remaining BAM8-22 calcium response % of control (hits give low values), % at 10 µM. hit rate 19% among 2,300;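 active means remaining agonist calcium response no higher than 100% minus 3 SD of agonist-only control wells, with starting fluorescence near control levels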;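 further: agonist BAM8-22 given at a near maximal EC90 to ECmax level; peak minus minimum fluorescence divided by baseline after agonist addition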
HEK293 Ca flux: nonspecific calcium signal in parental HEK293, confirmation, counter-screen for MrgX1 antagonist project, parental HEK293 cells, Fluo-4 calcium flux. shares compounds with MrgX1 antag. Fluo-4 calcium fluorescence, FDSS. fluorescence ratio F(max-min)/F0 at 10 µM. hit rate 2% among 4,000. AID 624111, 2012;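 active means duplicate-averaged calcium fluorescence ratio at least three times the standard deviation of buffer wells, a nonspecific response in parental cells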
HEK293 Ca counter: calcium response in parental HEK293 cells, primary screen, counter-screen for MrgX1 allosteric activator project, cell-based, Fluo-4 calcium flux, duplicate; hit rate 0.4% among 4,000; Fluo-4 fluorescence ratio; hits give high values; fluorescence ratio F(max-min)/F0 at 10 µM; AID 624114, 2012; shares compounds with MrgX1 antag;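 active means calcium fluorescence ratio, averaged over duplicates, at least 3 SD of the buffer-well ratio, meaning a nonspecific response in receptor-free cells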;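 further: untransfected parental HEK293 lacking MrgX1 used as counterscreen for MrgX1 allosteric activators; fluorescence change taken during the second addition on a kinetic imager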
HEK293 Ca cntr2: calcium response in parental HEK293 cells, primary screen, counter-screen for MrgX1 agonist project, cell-based, Fluo-4 calcium flux, duplicate, agonist mode | AID 624115, 2012 | Fluo-4 calcium fluorescence (FDSS); hits give high values | hit rate 8.7% among 4,000 | fluorescence ratio F(max-min)/F0 at 10 µM | shares compounds with MrgX1 antag;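 active means calcium fluorescence ratio at least three times the spread of buffer wells, meaning a non-specific response in parental cells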
* marks the source's active call; other numbers are inactive results; i = inactive; nt = not tested or not shown. In the library only some 3.5% were active in any assay of this set; here they are far more common.

SMILES	RGS4 pot	MrgX1 allo act	MrgX1 antag	MrgX1 ag	RGS4 inh	MrgX1 ant reconf	HEK293 Ca flux	HEK293 Ca counter	HEK293 Ca cntr2
Cc1csc(NC(=O)c2ccc(Cn3nc(C)c(Br)c3C)o2)n1	i	i	-4.78*	i	i	74.0%*	i	i	i
COC(=O)C1=C(C)N(c2ccc(OC)cc2)C(C)=C(C(=O)OC)C1c1ccccc1	i	i	i	i	i	nt	nt	nt	nt
CC(C)Oc1ccc(OCCn2c(=S)[nH]c3c(N)ncnc32)cc1	i	i	i	i	i	nt	nt	nt	nt
COc1cc(/C=C2/NC(=O)N(c3cccc(Cl)c3)C2=O)ccc1O	i	i	i	i	i	nt	nt	nt	nt
O=C(CS(=O)(=O)c1c[nH]c2ccccc12)NC1CCCCC1	i	i	-10.4*	i	i	i	i	i	i
CN(C)S(=O)(=O)c1cccc(NC(=O)CN2C(=O)C3C4C=CC(C4)C3C2=O)c1 (centres undefined)	i	i	-6.77*	i	i	i	i	i	i
Fc1ccccc1-c1n[nH]c(=S)n1CC1CCCO1 (centres undefined)	i	i	-6.31*	i	i	i	i	i	i
O=C(NCCc1ccccc1)C1CCC(=O)N1CCc1ccccc1 (centres undefined)	i	i	i	i	i	nt	nt	nt	nt
N#Cc1ccc(OS(=O)(=O)c2ccc(-c3ccon3)s2)cc1	i	i	-4.68*	i	i	i	i	i	i
Cc1ccc(C(=O)NC2CC3CCC(C2)N3Cc2ccco2)cc1 (centres undefined)	i	i	-7.81*	i	i	i	i	i	i
Cc1ccc(N(Cc2cc3ccccc3[nH]c2=O)C(=O)c2ccco2)c(C)c1	i	i	i	i	i	nt	nt	nt	nt
Cc1ccc(Cl)cc1NC(=O)[C@@H]1CCC(=O)N1C1OC(=O)c2ccccc21 (some centres undefined)	i	i	-9.92*	i	i	84.3%*	i	i	i
COc1ccc(OCC(=O)NNC(=O)c2cccs2)cc1	i	i	i	i	i	nt	nt	nt	nt
C=CCn1c2ccccc2n2nc(C)c(=O)nc12	i	i	i	i	i	nt	nt	nt	nt
CCn1c(SCC(N)=O)nc2sc3c(c2c1=O)CCN(C)C3	i	i	i	i	i	nt	nt	nt	nt
C=C(C)CSc1nc2c(c(=O)[nH]c(=O)n2C)n1Cc1ccccc1	i	i	-4.82*	i	i	82.9%*	i	i	i
Cc1cccc(Cn2cc(/C=C/[N+](=O)[O-])c3ccccc32)c1	i	i	i	i	i	nt	nt	nt	nt
CN(CC(=O)c1c(N)n(C)c(=O)n(C)c1=O)c1ccccc1	i	i	-5.77*	i	i	72.3%*	i	i	i
Cc1ccccc1C(=O)N=c1c(C#N)cc2c(=O)n3cccc(C)c3nc2n1Cc1ccco1	i	i	i	i	i	nt	nt	nt	nt
CCOc1ccccc1C(=O)NC(C)c1ccc2c(c1)OCO2 (centres undefined)	i	i	-5.29*	i	i	i	i	i	i
O=C(NNC(=O)C1CCCCC1)c1ccncc1	i	i	i	i	i	nt	nt	nt	nt
Cc1nn(-c2cccc(Cl)c2)c2nc(-c3ccco3)cc(C(=O)O)c12	i	i	i	i	i	nt	nt	nt	nt
Cc1c(C(=O)N2CCN(Cc3ccc4c(c3)OCO4)CC2)sc2ncnc(N3CCN(c4ccccc4)CC3)c12	i	i	-10.5*	i	i	60.2%*	i	i	i
COc1c2c(nc3ccccc13)OC(C(C)(O)CO)C2 (centres undefined)	i	i	-6.89*	i	i	i	i	i	i
Cc1cc(C(=O)N/N=C/C=C/c2ccccc2[N+](=O)[O-])c(C)o1	i	i	i	i	i	nt	nt	nt	nt
SMILES	RGS4 pot	MrgX1 allo act	MrgX1 antag	MrgX1 ag	RGS4 inh	MrgX1 ant reconf	HEK293 Ca flux	HEK293 Ca counter	HEK293 Ca cntr2
COC(=O)c1cccc(Nc2nc(-c3ccncc3)nc3ccccc23)c1	i	i	i	i	i	nt	nt	nt	nt
CC(=O)NC1C(=O)N(CCN2CCOCC2)c2ccc(F)cc21 (centres undefined)	i	i	-5.35*	i	i	60.5%*	i	i	i
Cc1nc(C(=O)Nc2cccc(Cl)c2Cl)nn1-c1cc(OC(C)C)c(Cl)cc1Cl	i	i	i	i	i	nt	nt	nt	nt
c1ccc(CSc2nnc(-c3cccs3)n2Cc2ccco2)cc1	i	i	-5.75*	i	i	82.7%*	i	i	i
Cc1ccc(OCC(=O)N/N=C2/SCC(=O)N2Cc2ccccc2)cc1	i	i	-21.3*	i	i	i	i	i	i
COCCCNC(=O)CSc1nc2sc(C(=O)OC)c(C)c2c(=O)n1N	i	i	i	i	i	nt	nt	nt	nt
COC(=O)c1ccccc1NC(=O)C1CCCC1	i	i	i	i	i	nt	nt	nt	nt
Fc1ccc(NC(=S)Nc2cccnc2)cc1Cl	i	i	-5.57*	i	i	i	i	i	i
CCc1cccc(C)c1NC(=S)NCc1ccc2[nH]c(C)cc2c1	i	i	-9.1*	i	i	i	i	i	i
COc1cc(/C=C2/C(=O)NN(c3ccc(C)c(Cl)c3)C2=O)cc([N+](=O)[O-])c1O	i	i	i	i	i	nt	nt	nt	nt
Cc1c(N=Cc2cccnc2)c(=O)n(-c2ccccc2)n1C	i	i	i	i	i	nt	nt	nt	nt
O=S(=O)(NC1c2cccc3cccc(c23)C1N1CCNCC1)c1ccc(Cl)cc1 (centres undefined)	i	i	-5.75*	i	i	83.6%*	i	i	i
Cc1c(C(=O)OCCOc2ccccc2)[nH]c2c1C(=O)CCC2	i	i	-5.15*	i	i	66.9%*	i	i	i
